The nature of series [1]: Drug concentration in ICR mouse brain at 10 mg/kg, iv after 1 hr by LC-MS/MS analysis. Type of series: ADME, organism-based. The conditions noted are these: in vivo. A digest of the protocol:
(§1)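 ICR mice received a single intravenous dose of 10 mg/kg. Brain homogenates taken at 1 h post-dose were assayed for compound level and for LMP2 activity.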

A short description of series [2]: Toxicity in ICR mouse. Conditions: in vivo.
Series [3] in a line: Inhibition of human 20S proteasome Y using Ac-nLPnLD-AMC as fluorogenic substrate measured every minute for 1 hr by fluorescence assay. A digest of the protocol:
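Preincubated 1 h with inhibitor at 3-10,000 nM (8 concentrations). Substrates at 100 μM: Ac-PAL-AMC (LMP2), Ac-nLPnLD-AMC (Y), Ac-ANW-AMC (LMP7). Ac-WLA-AMC (X) at 20 μM. AMC fluorescence (360/460 nm) read each minute for 1 h; 3 replicates.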

The target of series [4] is T1, Proteasome subunit beta type-9 (Mus musculus) (UniProt P28076).
T1 sequence (whole entry): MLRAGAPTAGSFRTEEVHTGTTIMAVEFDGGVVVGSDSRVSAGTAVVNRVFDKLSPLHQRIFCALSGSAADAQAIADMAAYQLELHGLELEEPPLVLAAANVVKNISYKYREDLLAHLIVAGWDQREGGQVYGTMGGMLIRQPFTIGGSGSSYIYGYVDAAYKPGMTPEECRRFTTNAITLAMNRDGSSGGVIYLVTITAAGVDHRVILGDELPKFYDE
The series can be described thus: Inhibition of LMP2 in ICR mouse brain homogenate at 10 mg/kg, iv after 1 hr. Type of series: organism-based. A digest of the protocol: as §1

Series [5] relates to Mus musculus. The series can be described thus: Cognitive enhancing effect in Tg2576 mouse assessed as reduction in escape latency at 10 mg/kg, iv administered twice weekly and measured after 5 days by Morris water maze test. The class given is functional, organism-based. The conditions noted are these: time 5.0 day. The method in brief: (§2)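 Tg2576 mice, 9 months old, given 10 mg/kg twice weekly for 3 weeks. Morris water maze in 25 ± 1 °C water, platform hidden 1-1.5 cm below surface. Three 60-s trials a day from randomized start points for 5 days. Swim paths tracked from an overhead camera. Single probe trial on day 6 scored as time in target quadrant. n=5 treated, n=12 control on days 4-5; Student's t-test.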

The target of series [6] is Proteasome subunit beta type-9 (Mus musculus) (UniProt P28076). The experiment in a line: Inhibition of LMP2 in mouse BV-2 cells assessed as reduction in LPS-stimulated IL-1alpha release by ELISA. For orientation: In an ELISA, binding on a coated surface is turned into a signal by an enzyme label.
The subject of series [7] is Mus musculus. The experiment in a line: Cognitive enhancing effect in Tg2576 mouse assessed as shorter distances travelled before reaching the escape platform at 10 mg/kg, iv administered twice weekly and measured after 5 days by Morris water maze test. Type of series: functional, organism-based. Conditions: time 5.0 day. A digest of the protocol:
as §2

Series [8] has as its system Mus musculus. The series can be described thus: Cognitive enhancing effect in Tg2576 mouse assessed as improvement in spatial learning and memory by measuring increase in time spent in target quadrant at 10 mg/kg, iv administered twice weekly and measured after 6 days during probe trial by Morris water maze test. The class given is functional, organism-based. The conditions noted are these: time 6.0 day. A digest of the protocol:
as §2

Calls of active or inactive are those of the source. No cut-off for these calls is given here.

We go through one molecule from ChEMBL document CHEMBL4828720, “Macrocyclic Immunoproteasome Inhibitors as a Potential Therapy for Alzheimer's Disease” (J Med Chem, 2021).

The term IC50 denotes the concentration that gives 50% inhibition. High values mean a need for much substance, low ones inhibition by little substance.

In series [1], `C[C@]1(C(=O)[C@H](Cc2ccccc2)NC(=O)[C@@H]2Cc3ccc(cc3)OCCCCCCCC(=O)N3CCC[C@H]3C(=O)N2)CO1` showed a Ct of 3.5 pmol/g. Also, the Activity entry in series [2] is “Non-Toxic”. For the same molecule, in series [3], the IC50 came to 8.38 µM. For the same molecule, the inhibition entry in series [4] was “inactive”. The outcome in series [5], in series [7] and in series [8] was Active. Moreover, in series [6], the inhibition entry is “Active”.
